# Test results published in ChEMBL document CHEMBL1806370, “Development of novel naphthalimide derivatives and their evaluation as potential melanoma therapeutics” (Eur J Med Chem, 2011).
# System: UACC-903
# Assay: Induction of apoptosis in human UACC-903 cells assessed as early apoptotic cells at 5 uM after 24 hrs using annexin-V-PE/7-AAD double staining by flow cytometry
# Type: functional
# Conditions: not given
# Procedure, shortened: (§1)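 UACC 903 cells were exposed 24 h at 37 °C to 1, 5 or 25 µM, with DMSO as control. Cells were harvested, washed twice in cold PBS and resuspended at 1×10^6 cells/mL in binding buffer. They were stained with 7-AAD plus PE Annexin V for 20 min at room temperature in the dark and run by flow cytometry within 1 h. Gating: double-negative live, 7-AAD+ dead, Annexin V+/7-AAD− early apoptotic. Three separate experiments.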
row,Structure (SMILES),Activity [%]
1,O=C1c2cccc3cc([N+](=O)[O-])cc(c23)C(=O)N1CCN=C=S,22.2

# System: UACC-903
# Assay: Induction of apoptosis in human UACC-903 cells assessed as late apoptotic cells at 5 uM after 24 hrs using annexin-V-PE/7-AAD double staining by flow cytometry
# Type: functional
# Conditions: not given
# Procedure, shortened: as §1
row,Structure (SMILES),Activity [%]
1,O=C1c2cccc3cc([N+](=O)[O-])cc(c23)C(=O)N1CCN=C=S,11.9

# System: UACC-903
# Assay: Induction of apoptosis in human UACC-903 cells assessed as non-viable cells at 5 uM after 24 hrs using annexin-V-PE/7-AAD double staining by flow cytometry
# Type: functional
# Conditions: not given
# Procedure, shortened: as §1
row,Structure (SMILES),Activity [%]
1,O=C1c2cccc3cc([N+](=O)[O-])cc(c23)C(=O)N1CCN=C=S,1.23

# System: UACC-903
# Assay: Induction of apoptosis in human UACC-903 cells assessed as viable cells at 5 uM after 24 hrs using annexin-V-PE/7-AAD double staining by flow cytometry
# Type: functional
# Conditions: UACC-903, 24 h, read-out: Activity
# Procedure, shortened: as §1
row,Structure (SMILES),viability at 5 µM [%]
1,O=C1c2cccc3cc([N+](=O)[O-])cc(c23)C(=O)N1CCN=C=S,64.7

# System: UACC-903
# Assay: Induction of apoptosis in human UACC-903 cells assessed as early apoptotic cells at 25 uM after 24 hrs using annexin-V-PE/7-AAD double staining by flow cytometry
# Type: functional
# Conditions: not given
# Procedure, shortened: as §1
row,Structure (SMILES),Activity [%]
1,O=C1c2cccc3cc([N+](=O)[O-])cc(c23)C(=O)N1CCN=C=S,79.8

# System: UACC-903
# Assay: Induction of apoptosis in human UACC-903 cells assessed as late apoptotic cells at 25 uM after 24 hrs using annexin-V-PE/7-AAD double staining by flow cytometry
# Type: functional
# Conditions: not given
# Procedure, shortened: as §1
row,Structure (SMILES),Activity [%]
1,O=C1c2cccc3cc([N+](=O)[O-])cc(c23)C(=O)N1CCN=C=S,18.6

# System: UACC-903
# Assay: Induction of apoptosis in human UACC-903 cells assessed as non-viable cells at 25 uM after 24 hrs using annexin-V-PE/7-AAD double staining by flow cytometry
# Type: functional
# Conditions: not given
# Procedure, shortened: as §1
row,Structure (SMILES),Activity [%]
1,O=C1c2cccc3cc([N+](=O)[O-])cc(c23)C(=O)N1CCN=C=S,0.19

# System: UACC-903
# Assay: Induction of apoptosis in human UACC-903 cells assessed as viable cells at 25 uM after 24 hrs using annexin-V-PE/7-AAD double staining by flow cytometry
# Type: functional
# Conditions: UACC-903, 24 h, read-out: Activity
# Procedure, shortened: as §1
row,Structure (SMILES),viability at 25 µM [%]
1,O=C1c2cccc3cc([N+](=O)[O-])cc(c23)C(=O)N1CCN=C=S,1.4

# System: UACC-903
# Assay: Induction of apoptosis in human UACC-903 cells assessed as increase in apoptotic cells after 24 hrs using annexin-V-PE/7-AAD double staining by flow cytometry
# Type: functional, cell-based
# Conditions: not given
# Procedure, shortened: as §1
row,Structure (SMILES),Activity
1,O=C1c2cccc3cc([N+](=O)[O-])cc(c23)C(=O)N1CCN=C=S,Dose-dependent effect

# System: Mus musculus
# Assay: Systemic toxicity in Swiss Webster mouse assessed as mortality at 15 mg/kg, ip administered every day for 28 days
# Type: organism-based
# Set-up: dose 15 mg/kg, route intraperitoneal
# Conditions: in vivo, 672 h
# Procedure, shortened: (§2)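 Swiss Webster mice, n = 4 per group, dosed i.p. once daily for 28 days at 5, 7.5, 10 or 15 mg/kg body weight. Body weight recorded twice per week; deaths noted over the dosing period.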
row,Structure (SMILES),Activity
1,O=C1c2cccc3cc([N+](=O)[O-])cc(c23)C(=O)N1CCN=C=S,Toxic

# System: Mus musculus
# Assay: Systemic toxicity in Swiss Webster mouse assessed as weight loss at 10 mg/kg, ip administered every day for 28 days
# Type: organism-based
# Set-up: dose 10 mg/kg, route intraperitoneal
# Conditions: in vivo, 672 h
# Procedure, shortened: as §2
row,Structure (SMILES),Activity
1,O=C1c2cccc3cc([N+](=O)[O-])cc(c23)C(=O)N1CCN=C=S,Non-toxic

# System: Mus musculus
# Assay: Systemic toxicity in Swiss Webster mouse assessed as mortality at 10 mg/kg, ip administered every day for 28 days
# Type: organism-based
# Set-up: dose 10 mg/kg, route intraperitoneal
# Conditions: in vivo, 672 h
# Procedure, shortened: as §2
row,Structure (SMILES),Activity
1,O=C1c2cccc3cc([N+](=O)[O-])cc(c23)C(=O)N1CCN=C=S,Non-toxic

# System: Mus musculus
# Assay: Systemic toxicity in athymic Harlan Sprague-Dawley nude mouse xenografted with human UACC-903 cells assessed as mortality at 10 mg/kg, ip administered daily for 28 days
# Type: organism-based
# Set-up: dose 10 mg/kg, route intraperitoneal
# Conditions: in vivo, 672 h
row,Structure (SMILES),Activity
1,O=C1c2cccc3cc([N+](=O)[O-])cc(c23)C(=O)N1CCN=C=S,Non-toxic

# System: UACC-903
# Assay: Antitumor activity against human UACC-903 cells xenografted in athymic Harlan Sprague-Dawley nude mouse assessed as reduction in tumor growth at 8.5 to 10 mg/kg, ip administered thrice per week for 24 days measured after 21 days
# Type: functional
# Conditions: dose mg/kg 8.5-10; route intraperitoneal
# Procedure, shortened: (§3)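 Female athymic nude mice, 4–6 weeks old, received 5×10^6 UACC 903 cells s.c. in DMEM/10% FBS above both rib cages. After six days they were randomized at 5 mice/group, 2 tumors/mouse. Dosing was i.p. Mon/Wed/Fri, with one arm dosed daily; controls got DMSO vehicle. Tumor dimensions (calipers, mm³) and body weight were recorded three times weekly.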
row,Structure (SMILES),growth inhibition (GI) [%]
1,O=C1c2cccc3cc([N+](=O)[O-])cc(c23)C(=O)N1CCN=C=S,60

# System: Mus musculus
# Assay: Systemic toxicity in athymic Harlan Sprague-Dawley nude mouse xenografted with human UACC-903 cells assessed as reduction in body weight at 8.5 to 10 mg/kg, ip administered thrice a week for 24 days
# Type: organism-based
# Set-up: dose 8.5-10 mg/kg, route intraperitoneal
# Conditions: in vivo, 576 h
# Procedure, shortened: as §3
row,Structure (SMILES),Activity
1,O=C1c2cccc3cc([N+](=O)[O-])cc(c23)C(=O)N1CCN=C=S,Non-toxic

# System: SK-MEL-37 (Homo sapiens)
# Assay: Cytotoxicity against human SK-MEL-37 cells assessed as decrease in cell viability after 24 hrs by MTS assay
# Conditions: not given
row,Structure (SMILES),Activity
1,O=C1c2cccc3cc([N+](=O)[O-])cc(c23)C(=O)N1CCN=C=S,Dose-dependent effect

# System: SK-MEL-37 (Homo sapiens)
# Assay: Cytotoxicity against human SK-MEL-37 cells assessed as decrease in cell viability after 72 hrs by MTS assay
# Conditions: not given
row,Structure (SMILES),Activity
1,O=C1c2cccc3cc([N+](=O)[O-])cc(c23)C(=O)N1CCN=C=S,Dose-dependent effect

# System: Mus musculus
# Assay: Systemic toxicity in Swiss Webster mouse assessed as reduction in body weight at 10 mg/kg, ip administered daily for 28 days
# Set-up: scale not given: the % may be the effect or the level left
# Conditions: in vivo, 672 h
row,Structure (SMILES),Activity [%]
1,O=C1c2cccc3cc([N+](=O)[O-])cc(c23)C(=O)N1CCN=C=S,10
